These results are taken from publication PMC3478735 (ACS Nano, 2012).

For experiment [1], the system named is HeLa cells. The experiment is described as follows: Endosomal escape, codelivery of Calcein, fluorescence microscopy. It counts as cell-based, human. An outline of the steps: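 HeLa cells plated 48 h ahead to ≥70% confluence. Calcein 0.25 mM added alone or with nanocomplexes (100 nM siRNA) in DMEM + 10% bovine serum, 1 h, 37 °C. Cells washed three times in PBS and imaged live (FITC filter). Cells with diffuse cytoplasmic fluorescence counted in ≥8 random fields, normalised to total cells (500–800 per carrier per experiment), reported as mean % per field.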

For experiment [2], the system named is HeLa cells. The experiment is described as follows: Uptake of myr-TP-LyP-1 nanocomplexes in the presence of endocytosis inhibitors. It counts as cell-based, human. The settings on record: inhibitor 1 h at 37 °C, then nanocomplexes (2 μM peptide, 100 nM siRNA) 1 h, flow cytometry. The method, boiled down: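 HeLa cells at ~70% confluence. Small-molecule inhibitors applied 1 h at 37 °C. Then nanocomplexes of labelled peptide (2 μM) with GFP siRNA (100 nM) added for a further 1 h at 37 °C. Cells washed three times with cold PBS, trypsinised, and uptake read by flow cytometry.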
(In general: In flow cytometry, cells or beads pass a laser one at a time.)

Regarding `C[C@@H](O)[C@@H]1NC(=O)[C@H](CCCNC(=N)N)NC(=O)[C@H](CCCCN)NC(=O)[C@H](CC(N)=O)NC(=O)CNC(=O)[C@@H](N)CSSC[C@@H](C(=O)O)NC(=O)CNC(=O)[C@H](CCCNC(=N)N)NC1=O` [LyP-1], the “endosomal escape” value in experiment [1] is listed as “little or no endosomal escape”. As for `CCCCCCCCCC(=O)NC(CN1CCOCC1)C(O)c1ccccc1` (stereo not shown) [PDMP], the “uptake of myr-TP-LyP-1 nanocomplexes in the presence of the inhibitor” value (shortened to “uptake … of the inhibitor”) in experiment [2] is “significantly decreased”.

`N=C(N)NC(=O)c1nc(Cl)c(N)nc1N` [amiloride]: the “uptake … of the inhibitor” value in experiment [2] was “significantly decreased”. Turning to `OCC1OC(O)CC(O)C1O` (stereo not shown) [deoxyglucose], in experiment [2], the “uptake … of the inhibitor” value is listed as “significantly decreased”.
